Source: PubChem BioAssay
The list is not random: actives were taken first. Their share in the collection is about 2.3%.
Cneo AK release = Cryptococcus neoformans cell lysis inducers, primary screen, AK release luminescence, single concentration. lysis activity, % at 15 µM. hit rate 0.2% among 360,000. C. neoformans lysis, adenylate kinase release luminescence, 4 h; normalised: neutral wells 0, clomiphene wells 100;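 active = mean lysis activity across replicates of at least 80%, whatever share of replicates individually reach that level; inactive = mean lysis activity below 80%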
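Assay system: C. neoformans cells. Amount: yeast cell density of 5 × 10^6 cells/mL. Technique: AK luminescence. Buffer or medium: YPD. Times: static 4 h at 37 °C with compound, 1 h detection. Dosing: single-point compound dose. Read-out: lysis from increased AK signal.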
DENV2 CPE rescue = inhibitors of DENV2 cytopathic effect, primary screen, cell-based, plate reader, single concentration; DENV2-infected cells, cytopathic effect rescue; CPE inhibition, % at 9.99 µM; hit rate 1.7% among 350,000; AID 651640, 2012; in the data active = CPE inhibition above about 20%, passing the limit was not always enough; inconclusive = no clear call, values can overlap the other calls; tested in BHK-21 cells;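 also: 0% = median of neutral control wells and 100% = median of positive control wells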
C2C12 statin = suppressors of statin myotoxicity in C2C12 myotubes, primary screen, cell-based, single point, plate reader | C2C12 myotubes + simvastatin, ATP luminescence, 48 h; scaled: DMSO 0, geranylgeraniol control 100 | rescue of ATP level, % at 7.49 µM | hit rate 0.78% among 330,000;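 active = mean ATP rescue above about 67%, or every replicate alone reaching that limit, limit read from the data, passing the limit was not always enough; inconclusive = no clear call, values can overlap the other calls; inactive = mean under the limit and some replicate under it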;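 also: myotubes were challenged with 10 µM simvastatin during compound exposure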
ERp5 inh = inhibitors of ERp5-driven insulin aggregation, primary screen, biochemical, turbidity, absorbance 650 nm, single point; Protein disulfide-isomerase A6 (Homo sapiens), Q15084; 90 min; inhibition, % at 9.99 µM; hit rate 0.05% among 350,000; AID 651711, 2012;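 active = mean replicate inhibition above about 25%, with every replicate also reaching it, limit read from the data, passing the limit was not always enough; inconclusive = only one of those two criteria met; inactive = neither criterion met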
F508del corr = F508del CFTR correction, initial screen, CFBE line, single point | CFBE cells, YFP halide quenching; stimulated with forskolin plus potentiator P3; % fluorescence drop versus neutral controls | activity (quench increase), % at 7.58 µM | hit rate 0.36% among 350,000;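 active = mean added fluorescence quench of at least 8% versus neutral control, with both replicates also reaching 8%; inconclusive = only one of the mean or replicate conditions met; inactive = mean below 8% and not both replicates reaching 8%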;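 also: cells transiently co-express mutant CFTR-F508del with the halide-sensitive YFP; corrector assay measuring rescue of mutant channel to the surface after 24 h compound exposure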
PDI inh = inhibitors of human PDI, primary screen, biochemical, turbidity, single point, plate reader. Protein disulfide-isomerase (Homo sapiens), P07237. hit rate 0.052% among 350,000. PDI insulin aggregation turbidity, A650, 90 min. AID 588391, 2011. inhibition, % at 10 µM;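 active = mean inhibition across replicates of 30% or more, whatever share of single replicates reach that level; inconclusive = mean inhibition below 30% while every single replicate reaches 30%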
Target sequence (P07237 whole entry, looked up): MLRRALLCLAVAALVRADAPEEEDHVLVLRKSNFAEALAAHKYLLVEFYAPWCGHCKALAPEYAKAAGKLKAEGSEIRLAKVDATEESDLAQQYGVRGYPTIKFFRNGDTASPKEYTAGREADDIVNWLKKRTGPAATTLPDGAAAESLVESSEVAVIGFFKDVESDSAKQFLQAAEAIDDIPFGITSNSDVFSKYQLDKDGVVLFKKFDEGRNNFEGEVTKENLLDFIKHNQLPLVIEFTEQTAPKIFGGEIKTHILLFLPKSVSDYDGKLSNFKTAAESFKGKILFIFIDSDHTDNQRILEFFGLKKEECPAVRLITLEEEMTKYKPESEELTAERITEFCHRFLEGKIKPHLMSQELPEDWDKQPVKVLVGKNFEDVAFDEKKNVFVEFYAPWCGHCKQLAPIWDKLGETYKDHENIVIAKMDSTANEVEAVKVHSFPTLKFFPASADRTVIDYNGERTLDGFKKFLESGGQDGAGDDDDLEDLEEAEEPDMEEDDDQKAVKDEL
Numbers without * were called inactive; ? = inconclusive; . = no result shown.

SMILES	Cneo AK release	DENV2 CPE rescue	C2C12 statin	ERp5 inh	F508del corr	PDI inh
O=C([C@@H]1[C@@H](CO)[C@@H]2Cn3c(cccc3=O)[C@H]1N2C(=O)c1ccccc1)N1CCCCC1	-2	4	-8	-10	0	.
CC(C)c1nc2oc3c(NCCO)ncnc3c2c2c1COC(C)(C)C2	-17	-3	.	6	13*	-1
O=C(c1cccnc1)N1C[C@@H]2[C@H](c3ccccc31)[C@@H](CO)N2CC1CCCCC1	-1	-6	-16	1	-5	.
O=C(N[C@H]1CC[C@H](CCNS(=O)(=O)c2ccc(Cl)cc2)O[C@H]1CO)c1cccc(F)c1	52	55*	18	-1	0	.
CC(C)CCn1c(=O)c2ccccc2n2c(CN3C(=O)NC4(CCC(C)CC4)C3=O)nnc12 (stereo not given)	-2	.	93*	.	.	2
C[C@@H]1CN([C@@H](C)CO)C(=O)c2cccc(NS(=O)(=O)c3cn(C)cn3)c2O[C@H]1CN(C)Cc1ccc(C(=O)Nc2ccccc2N)cc1	.	-10	.	0	-1	.
CN1C(=O)c2cc(NC(=O)c3cccs3)ccc2OC[C@H]2O[C@@H](CC(=O)N3CCOCC3)CC[C@H]21	0	-3	0	-8	0	.
O=C(C[C@@H]1CC[C@H](NC(=O)c2ccncc2)[C@@H](CO)O1)NCCc1ccncc1	-3	-2	-3	1	0	.
COc1ccc(C2=NOC(C(=O)NCc3cccs3)C2)cc1 (stereo not given)	-6	.	97*	.	.	-24
O=C(CCN1CCCCC1)N[C@H]1C=C[C@H](CC(=O)N2CCC(Cc3ccccc3)CC2)O[C@H]1CO	-1	-3	-2	-4	-4	.
CS(=O)(=O)c1ncc(Cl)c(C(=O)Nc2ccc(OC(F)F)cc2)n1	-1	.	117*	4	.	-4
Cc1ccc(NC(=O)CSC(C)C(=O)OCC(=O)N2CCN(C(=O)c3ccco3)CC2)cc1 (stereo not given)	-9	86*	2	-1	-1	1
CN(C)C(=O)C[C@@H]1CC[C@H]2[C@@H](COC[C@@H](O)CN2Cc2ccc(C(F)(F)F)cc2)O1	0	1	0	.	1	.
COc1ccc(-n2nnnc2C(c2ccccc2)N2CCN(C/C=C/c3ccccc3)CC2)cc1 (stereo not given)	7	8	2	4	10*	.
O=C(NC1CCCc2c1cnn2-c1ccccc1F)c1ccncc1 (stereo not given)	0	25*	-9	-5	-2	-2
CCOC(=O)N1CCC(NCCNC(=O)c2ccc(Cl)cc2)CC1	0	.	0	.	.	21
C[C@H](CO)N1C[C@H](C)[C@@H](CN(C)Cc2ccc(C(=O)Nc3ccccc3N)cc2)Oc2ccc(NC(=O)Nc3cccc4ccccc34)cc2C1=O	1	12	57	-4	-1	.
O=C(Cc1ccccn1)NCC[C@H]1CC[C@@H](NC(=O)Nc2ccc(C(F)(F)F)cc2)[C@@H](CO)O1	4	-2	-3	-3	31*	.
Cc1ccccc1S(=O)(=O)NCC[C@@H]1CC[C@H](NC(=O)C2CCCCC2)[C@H](CO)O1	2	9	1	-3	0	.
O=C(Cc1cccnc1)N[C@@H]1CC[C@H](CCn2cc(-c3ccccc3F)nn2)O[C@@H]1CO	-1	45*	7	-1	0	.
CC(/C=N/N1CCN(c2ccccc2)CC1)=C\c1ccccc1	0	1	.	5	-1	-3
Cn1c(=O)c2c(nc3n2CC(O)CN3c2ccc(O)cc2)n(C)c1=O (stereo not given)	-1	39*	-13	-1	3	-5
C[C@@H]1CCCCO[C@H](CN(C)Cc2ccncc2)[C@@H](C)CN([C@H](C)CO)C(=O)c2cc(NC(=O)Nc3ccc4c(c3)OCO4)ccc2O1	0	-6	.	-1	0	.
COc1nc(NCCc2ccc(OC)c(OC)c2)nc(OC)n1	-1	.	8	.	.	2
CC1(C)C(c2ccc(Cl)cc2)=[N+]([O-])C2(CCCC/C2=N\O)N1O (stereo not given)	2	.	116*	.	.	2
SMILES	Cneo AK release	DENV2 CPE rescue	C2C12 statin	ERp5 inh	F508del corr	PDI inh
Cc1ccc(S(=O)(=O)N(C)C)cc1NC(=O)COC(=O)C1(c2ccccc2)CC1	-1	-2	-19	28*	-3	-3
O=C(C[C@H]1CC[C@@H]2NC[C@@H](O)COC[C@H]2O1)NCCc1ccccc1	-1	8	17	-2	-1	.
c1ccc(Cn2ncc3c(Nc4ccccc4)ncnc32)cc1	-1	-5	6	-1	1	-15
CC(C)NC(=O)N1C[C@H]2[C@@H](c3ccccc31)[C@@H](CO)N2C(=O)NC(C)C	-3	2	6	2	-2	.
O=C(C[C@H]1C=C[C@@H](NC(=O)C2CC2)[C@H](CO)O1)NCc1ccccc1Cl	-4	?	-1	-2	0	.
C[C@@H]1CN([C@@H](C)CO)C(=O)c2cc(NC(=O)Nc3ccc(F)cc3)ccc2O[C@@H](C)CCCCO[C@@H]1CN(C)C(=O)C1CCCCC1	-3	-2	.	2	-4	.
COCC(=O)Nc1ccc2c(c1)OC[C@H](C)N(C(=O)Cc1cccnc1)C[C@@H](C)[C@H](OC)CN(C)C2=O	.	26*	.	3	-5	.
C[C@@H]1C=C(C(=O)N2CCN(Cc3ccc4c(c3)OCO4)CC2)O[C@H](OCc2ccc(CO)cc2)C1	9	2	.	-8	0	.
COC(=O)C1CCC(=S)N1C(=O)c1ccccc1 (stereo not given)	4	-3	2	6	-1	-7
O=S(=O)(c1cccs1)N1CCCCN2[C@H](CO)[C@H](c3ccc(C4=CCCC4)cc3)[C@@H]2C1	3	46*	7	-6	-1	.
O=C(C[C@@H]1C[C@H]2c3cc(NC(=O)CC4CC4)ccc3O[C@H]2[C@H](CO)O1)NCc1cccnc1	18	-3	1	.	-3	.
COc1ccc(S(=O)(=O)Nc2ccc3c(c2)C(=O)N([C@H](C)CO)C[C@H](C)[C@H](CN(C)S(=O)(=O)c2cccs2)OCCCC[C@H](C)O3)cc1	-1	-17	97*	5	1	.
COCCNC(=O)C[C@H]1CC[C@H]2[C@H](COc3ccc(NC(C)=O)cc3C(=O)N2C)O1	-2	-3	-10	.	0	.
CCc1ccc(O)c(CNCCNCc2cc(CC)ccc2O)c1	0	73*	-55	6	4	1
Cc1ccc(S(=O)(=O)Nc2ccc3c(c2)CC(=O)N([C@@H](C)CO)C[C@@H](C)[C@@H](CN(C)Cc2ccc4c(c2)OCO4)O3)cc1	50	-10	36	0	-1	.
